Results from BindingDB's records for doi:10.1021/jm00069a013 (University of North Carolina, 1993).
Structures can show the parent of a compound that is named as a salt.

Assays:
[1] = Binding affinity against sigma receptor from guinea pig brain (minus cerebellum) homogenates, using [3H]ditolylguanidine (DTG) as radioligand.
Summary of the method: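 Competition binding with whole guinea pig brain (minus cerebellum) homogenates in 10 mM Tris-HCl without added cations. Nonspecific binding was defined by 10 μM haloperidol. Concentrations were tested in duplicate, with three replications. IC50 values came from curve fitting.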

[2] = Binding affinity against sigma receptor from guinea pig brain (minus cerebellum) homogenates, using the novel [3H]-(+/-)-4 as radioligand

SMILES	IC50 [2] [µM]	IC50 [1] [µM]
CN(C)[C@H]1CCc2ccccc2[C@H]1c1ccccc1 [Dimethyl-(1-phenyl-1,2,3,4-tetrahydro-naphthalen-2-yl)-amine]	2.75	3.34
C=CCN(CC=C)C1Cc2ccccc2C(c2ccccc2)C1 (stereo not drawn) [trans-Diallyl-(4-phenyl-1,2,3,4-tetrahydro-naphthalen-2-yl)-amine; hydrochloride]	0.027	0.538
C=CCN(C)C1Cc2ccccc2C(c2ccccc2)C1 (stereo not drawn) [trans-Allyl-methyl-(4-phenyl-1,2,3,4-tetrahydro-naphthalen-2-yl)-amine; hydrochloride]		1.55
CN(C)C1Cc2ccccc2C(c2ccccc2)C1 (stereo not drawn) [cis-Dimethyl-(4-phenyl-1,2,3,4-tetrahydro-naphthalen-2-yl)-amine; hydrochloride]		0.96
NC1Cc2ccccc2C(c2ccccc2)C1 (stereo not drawn) [trans-4-Phenyl-1,2,3,4-tetrahydro-naphthalen-2-ylamine; hydrochloride]		> 10

Now from value to compound, other results behind:

IC50 [2] [µM]	SMILES	IC50 [1] [µM]
0.117	C=CCNC1Cc2ccccc2C(c2ccccc2)C1 (stereo not drawn) [trans-Allyl-(4-phenyl-1,2,3,4-tetrahydro-naphthalen-2-yl)-amine; hydrochloride]	
0.0045	CCN(CC)C1Cc2ccccc2C(c2ccccc2)C1 (trans isomer)	0.207
